Laboratory results from ChEMBL document CHEMBL4004863, “Design, synthesis, biological evaluation and X-ray structural studies of potent human dihydroorotate dehydrogenase inhibitors based on hydroxylated azole scaffolds” (Eur J Med Chem, 2017).
Converted amounts (≈) assume the structure as drawn. The source made the active and inactive calls. No cut-off for these calls is given here.

System: not listed separately
Experiment: Solubility in pH 7.4 PBS buffer at 1 mg after 24 hrs by HPLC-UV method
Format: physicochemical
Conditions: not given
`O=C(Nc1c(F)c(F)c(-c2ccccc2)c(F)c1F)c1nsnc1O` gave a solubility at 24 h of 1690 µM (≈ 626 µg/mL).
Work on `Cn1nnc(O)c1C(=O)Nc1c(F)c(F)c(-c2ccccc2)c(F)c1F` yielded a solubility at 24 h of 48 µM (≈ 17.6 µg/mL).
Molecule `Cc1c(C(=O)Nc2c(F)c(F)c(-c3ccccc3)c(F)c2F)c(O)nn1C` has a solubility at 24 h of under 0.1 µM.
`Cc1c(-c2ccc(-c3ccccc3F)cc2)nc2ccc(F)cc2c1C(=O)O` [BREQUINAR] gave a solubility at 24 h of 359 µM (≈ 135 µg/mL).

System: not listed separately
Experiment: Stability in human Jurkat cells assessed as parent compound remaining at 100 uM after 72 hrs by HPLC-UV method
Format: ADME, cell-based
Conditions: read-out: Stability
`O=C(Nc1c(F)c(F)c(-c2ccccc2)c(F)c1F)c1nsnc1O` showed a remaining at 72 h, 100 µM of 80%.
Molecule `C/C(O)=C(\C#N)C(=O)Nc1ccc(C(F)(F)F)cc1` [TERIFLUNOMIDE] has a remaining at 72 h, 100 µM of 101%.
`Cn1nnc(O)c1C(=O)Nc1c(F)c(F)c(-c2ccccc2)c(F)c1F` showed a remaining at 72 h, 100 µM of 99%.
With `Cc1c(C(=O)Nc2c(F)c(F)c(-c3ccccc3)c(F)c2F)c(O)nn1C` the remaining at 72 h, 100 µM was 94%.
With `Cc1c(-c2ccc(-c3ccccc3F)cc2)nc2ccc(F)cc2c1C(=O)O` [BREQUINAR] the remaining at 72 h, 100 µM was 98%.

System: Jurkat
Experiment: Antiproliferative activity against human Jurkat T cells assessed as DNA content after 72 hrs by Hoechst 33258 dye based fluorometric method
Format: functional, cell-based
Conditions: not given
Procedure, shortened: (§1)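 Jurkat T cells grown in X-VIVO 15 with 10% FBS and antibiotic-antimycotic at 37 °C, 5% CO2, passages 5–10, mycoplasma-free, STR-authenticated. IC50 came from nonlinear regression, mean ± SE of three experiments. Uridine, where added, was at 100 μM.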
For `O=C(Nc1c(F)c(F)c(-c2ccccc2)c(F)c1F)c1no[nH]c1=O`, the IC50 was 59.7 µM.
For `O=C(Nc1c(F)c(F)c(-c2ccccc2)c(F)c1F)c1nsnc1O`, the IC50 was 1.04 µM.
Work on `O=C(Nc1c(F)c(F)c(-c2cccc(OC(F)(F)F)c2)c(F)c1F)c1nsnc1O` yielded an IC50 of 2.5 µM.
`O=C(Nc1c(F)c(F)c(-c2cccc(OC(F)(F)F)c2)c(F)c1F)c1no[nH]c1=O` gave an IC50 of 68.3 µM.
Work on `Cn1nnc(O)c1C(=O)Nc1c(F)c(F)c(-c2ccccc2)c(F)c1F` yielded an IC50 of 5.82 µM.
`O=C(Nc1c(F)c(F)c(-c2ccccc2)c(F)c1F)c1nn(CC2CC2)nc1O` gave an IC50 of 7.13 µM.
With `Cn1nc(O)c(C(=O)Nc2ccc(-c3ccccc3)cc2F)n1` the IC50 was 35.7 µM.
Molecule `Cn1nc(O)c(C(=O)Nc2c(F)cc(-c3ccccc3)cc2F)n1` has an IC50 of 13.3 µM.
`Cc1c(C(=O)Nc2c(F)c(F)c(-c3ccccc3)c(F)c2F)c(O)nn1C` showed an IC50 of 2.22 µM.
With `O=C(Nc1c(F)c(F)c(-c2ccccc2)c(F)c1F)c1c(O)nnn1CC1CC1` the IC50 was 3.22 µM.
`Cc1c(-c2ccc(-c3ccccc3F)cc2)nc2ccc(F)cc2c1C(=O)O` [BREQUINAR] gave an IC50 of 0.93 µM.

System: not listed separately
Experiment: Selectivity index, ratio of compound concentration required to induce up to 30% cell death in human Jurkat T cells to IC50 for antiproliferative activity against human Jurkat T cells
Format: functional
Conditions: not given
Procedure, shortened: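 Ratio of two Jurkat T-cell readouts, both after 72 h compound or DMSO exposure of 5×10^3 cells/well. The numerator is the concentration causing ≥30% cytotoxicity by CellTox green (0.001–100 μM). Cells were grown in X-VIVO 15 with 10% FBS; three independent experiments.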
In the case of `O=C(Nc1c(F)c(F)c(-c2ccccc2)c(F)c1F)c1nsnc1O`, the “Selectivity Index” value is reported as 70.
In the case of `Cc1c(C(=O)Nc2c(F)c(F)c(-c3ccccc3)c(F)c2F)c(O)nn1C`, the “Selectivity Index” value is reported as 70.

System: not listed separately
Experiment: Solubility in human Jurkat cell growing medium with 1% DMSO at 1 mg after 24 hrs by HPLC-UV method
Format: physicochemical
Conditions: not given
`Cc1c(C(=O)Nc2c(F)c(F)c(-c3ccccc3)c(F)c2F)c(O)nn1C` showed a solubility at 24 h of over 100 µM.

System: not listed separately
Experiment: Solubility in pH 7.4 PBS buffer with 1% DMSO at 1 mg after 24 hrs by HPLC-UV method
Format: physicochemical
Conditions: not given
Molecule `Cc1c(C(=O)Nc2c(F)c(F)c(-c3ccccc3)c(F)c2F)c(O)nn1C` has a solubility at 24 h of 7 µM (≈ 2.66 µg/mL).

System: Jurkat
Experiment: Antiproliferative activity against human Jurkat T cells assessed as DNA content up to 200 uM after 72 hrs in presence of exogenous uridine by Hoechst 33258 dye based fluorometric method
Format: functional, cell-based
Conditions: not given
Procedure, shortened: as §1, with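 “STR-authenticated. 5×10^3 cells were exposed to 0.001–200 μM compound or DMSO vehicle for 72 h, lysed in 0.02% SDS/SSC, and stained with Hoechst 33258 (ex 355/em 460 nm).” for “STR-authenticated.”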
With `C/C(O)=C(\C#N)C(=O)Nc1ccc(C(F)(F)F)cc1` [TERIFLUNOMIDE] the Activity was “inactive”.

System: Jurkat
Experiment: Cytotoxicity against human Jurkat T cells assessed as compound concentration required to induce up to 30% cell death after 72 hrs by CellTox green assay
Conditions: not given
Molecule `O=C(Nc1c(F)c(F)c(-c2ccccc2)c(F)c1F)c1no[nH]c1=O` has an Activity of over 100 µM.
Molecule `O=C(Nc1c(F)c(F)c(-c2ccccc2)c(F)c1F)c1nsnc1O` has an Activity of 78 µM.
With `O=C(Nc1c(F)c(F)c(-c2cccc(OC(F)(F)F)c2)c(F)c1F)c1nsnc1O` the Activity was 5.2 µM.
In the case of `O=C(Nc1c(F)c(F)c(-c2cccc(OC(F)(F)F)c2)c(F)c1F)c1no[nH]c1=O`, the Activity is reported as over 100 µM.
In the case of `C/C(O)=C(\C#N)C(=O)Nc1ccc(C(F)(F)F)cc1` [TERIFLUNOMIDE], the Activity is reported as 53 µM.
`Cn1nnc(O)c1C(=O)Nc1c(F)c(F)c(-c2ccccc2)c(F)c1F` gave an Activity of 8.3 µM.
With `O=C(Nc1c(F)c(F)c(-c2ccccc2)c(F)c1F)c1nn(CC2CC2)nc1O` the Activity was 11 µM.
In the case of `Cn1nc(O)c(C(=O)Nc2ccc(-c3ccccc3)cc2F)n1`, the Activity is reported as 56.8 µM.
For `Cn1nc(O)c(C(=O)Nc2c(F)cc(-c3ccccc3)cc2F)n1`, the Activity was 49.3 µM.
`Cc1c(C(=O)Nc2c(F)c(F)c(-c3ccccc3)c(F)c2F)c(O)nn1C` gave an Activity of 82 µM.
Molecule `O=C(Nc1c(F)c(F)c(-c2ccccc2)c(F)c1F)c1c(O)nnn1CC1CC1` has an Activity of 6 µM.
`Cc1c(-c2ccc(-c3ccccc3F)cc2)nc2ccc(F)cc2c1C(=O)O` [BREQUINAR] showed an Activity of 45 µM.

System: PBMC
Experiment: Immunosuppressive activity against human PBMC assessed as inhibition of PHA-stimulated cell proliferation preincubated for 2 hrs followed by PHA stimulation for 72 hrs by BrdU incorporation assay
Format: functional, cell-based
Conditions: not given
Work on `O=C(Nc1c(F)c(F)c(-c2ccccc2)c(F)c1F)c1nsnc1O` yielded an IC50 of 6.2 µM.
Molecule `C/C(O)=C(\C#N)C(=O)Nc1ccc(C(F)(F)F)cc1` [TERIFLUNOMIDE] has an IC50 of 54.3 µM.
For `Cc1c(C(=O)Nc2c(F)c(F)c(-c3ccccc3)c(F)c2F)c(O)nn1C`, the IC50 was 10.7 µM.
Work on `Cc1c(-c2ccc(-c3ccccc3F)cc2)nc2ccc(F)cc2c1C(=O)O` [BREQUINAR] yielded an IC50 of 4.3 µM.

System: Jurkat
Experiment: Antiproliferative activity against human Jurkat T cells assessed as DNA content up to 100 uM after 72 hrs in presence of exogenous uridine by Hoechst 33258 dye based fluorometric method
Format: functional, cell-based
Conditions: not given
Procedure, shortened: as §1
For `O=C(Nc1c(F)c(F)c(-c2ccccc2)c(F)c1F)c1nsnc1O`, the Activity was “inactive”.
With `Cc1c(C(=O)Nc2c(F)c(F)c(-c3ccccc3)c(F)c2F)c(O)nn1C` the Activity was “inactive”.
With `Cc1c(-c2ccc(-c3ccccc3F)cc2)nc2ccc(F)cc2c1C(=O)O` [BREQUINAR] the Activity was “inactive”.
